Drawing on ChEMBL document CHEMBL1157807, “NO-releasing esters show carbonic anhydrase inhibitory action against human isoforms I and II” (Bioorg Med Chem, 2010), this text covers IC50 and Ki for 9 compounds.

Experiment [1] addresses T1, Carbonic anhydrase 2 (Homo sapiens, UniProt P00918). As to the kind of experiment: Inhibition of human carbonic anhydrase 2 esterase activity by spectrophotometry. The settings on record: read-out: I50. In short, it runs like this:
(§1)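 Enzyme purified from human erythrocytes. Esterase activity is followed as 4-nitrophenylacetate conversion to 4-nitrophenylate by absorbance at 348 nm over 3 min at 25 °C, in Tris–SO4 buffer pH 7.4. A reference cuvette lacks enzyme. Each inhibitor concentration is run in triplicate, with uninhibited control activity set to 100%. IC50 is read from %activity vs [inhibitor] plots.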

Experiment [2] concerns the target T1, Carbonic anhydrase 2. The experiment in a line: Competitive inhibition of human carbonic anhydrase 2 esterase activity by Lineweaver-Burke plot analysis. In short, it runs like this:
(§2)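 Erythrocyte-purified human isozyme in the 4-nitrophenylacetate esterase assay, read at 348 nm over 3 min at 25 °C in Tris–SO4 pH 7.4. Three inhibitor concentrations are each tested against five substrate concentrations (0.15–0.75 mM). Ki and inhibition mode are taken from Lineweaver–Burk plots.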

The target in experiment [3] is T2, Carbonic anhydrase 1 (Homo sapiens, UniProt P00915). The experiment in a line: Inhibition of human carbonic anhydrase 1 esterase activity by spectrophotometry. To be noted: read-out: I50. In short, it runs like this: as §1
T2 sequence (P00915 whole entry): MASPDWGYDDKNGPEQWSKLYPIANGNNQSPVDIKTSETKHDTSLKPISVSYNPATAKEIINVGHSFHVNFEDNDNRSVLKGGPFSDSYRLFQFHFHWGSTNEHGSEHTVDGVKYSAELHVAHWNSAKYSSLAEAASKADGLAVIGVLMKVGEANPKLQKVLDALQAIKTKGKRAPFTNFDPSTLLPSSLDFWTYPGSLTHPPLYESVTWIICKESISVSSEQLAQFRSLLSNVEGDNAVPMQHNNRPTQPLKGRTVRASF
Experiment [4] addresses T2, Carbonic anhydrase 1. As to the kind of experiment: Competitive inhibition of human carbonic anhydrase 1 esterase activity by Lineweaver-Burke plot analysis. In short, it runs like this:
as §2

Experiment [5] has as its target T2, Carbonic anhydrase 1. As to the kind of experiment: Noncompetitive inhibition of human carbonic anhydrase 1 esterase activity by Lineweaver-Burke plot analysis. In short, it runs like this: as §2
For experiment [6], the target named is T1, Carbonic anhydrase 2. As to the kind of experiment: Uncompetitive inhibition of human carbonic anhydrase 2 esterase activity by Lineweaver-Burke plot analysis. Put shortly: as §2
Experiment [7] has as its target T1, Carbonic anhydrase 2. As to the kind of experiment: Noncompetitive inhibition of human carbonic anhydrase 2 esterase activity by Lineweaver-Burke plot analysis. Put shortly: as §2
Experiment [8] concerns the target T2, Carbonic anhydrase 1. The experiment in a line: Uncompetitive inhibition of human carbonic anhydrase 1 esterase activity by Lineweaver-Burke plot analysis. In short, it runs like this: as §2

With `O=[N+]([O-])O[C@@H]1CC2c3ccccc3C1[C@@H]2O` (stereo partly drawn), the IC50 worked out at 98.1 µM at Carbonic anhydrase 2 [1] and 10200 µM at Carbonic anhydrase 1 [3]. Also, the values for the Ki at Carbonic anhydrase 2 [2] and on Carbonic anhydrase 1 [4] were 196 µM and 18700 µM, respectively.

With `O=[N+]([O-])O[C@H]1CC2CCC1[C@@H]2O` (stereo partly drawn), the IC50 on Carbonic anhydrase 2 [1] worked out at 73.1 µM; on Carbonic anhydrase 1 [3], 9100 µM. In addition, the Ki was 133 µM at Carbonic anhydrase 2 [2] and 17200 µM on Carbonic anhydrase 1 [4].

As for `O=[N+]([O-])O[C@@H]1CC2CCC1[C@@H]2O` (stereo partly drawn), the IC50 turned out to be 65.1 µM on Carbonic anhydrase 2 [1] and 7130 µM at Carbonic anhydrase 1 [3]. Moreover, the Ki turned out to be 121 µM on Carbonic anhydrase 2 [2] and 13600 µM on Carbonic anhydrase 1 [4].

In the case of `O=[N+]([O-])O[C@@H]1CC[C@H](Br)[C@@H]2CC[C@H]1O2`, the IC50 is 110 µM at Carbonic anhydrase 2 [1] and 12100 µM on Carbonic anhydrase 1 [3]. For the same compound, the Ki at Carbonic anhydrase 1 [5] worked out at 22500 µM; at Carbonic anhydrase 2 [6] it was 223 µM.

Turning to `O=[N+]([O-])O[C@H]1CCCCCC[C@@H]1O`, the IC50 on Carbonic anhydrase 2 [1] turned out to be 181 µM; on Carbonic anhydrase 1 [3], 23000 µM. For the same compound, the Ki at Carbonic anhydrase 1 [5] was found to be 45200 µM; at Carbonic anhydrase 2 [7], 267 µM.

On to `O=[N+]([O-])O[C@H]1CCCC[C@@H]1O`, for which the IC50 at Carbonic anhydrase 2 [1] was found to be 560 µM. The Ki amounted to 221000 µM on Carbonic anhydrase 1 [5] and 986 µM on Carbonic anhydrase 2 [7].

Take `O=[N+]([O-])O[C@H]1CC=CC[C@@H]1O` (racemic): the IC50 at Carbonic anhydrase 2 [1] was found to be 790 µM. The Ki amounted to 274000 µM at Carbonic anhydrase 1 [5] and 1370 µM on Carbonic anhydrase 2 [7].

For the compound `O=[N+]([O-])O[C@H]1CC/C=C\CC[C@@H]1O` (racemic), the IC50 at Carbonic anhydrase 2 [1] stood at 243 µM; at Carbonic anhydrase 1 [3], 21000 µM. Also, the figures for the Ki on Carbonic anhydrase 1 [5] and at Carbonic anhydrase 2 [7] were 41800 µM and 541 µM, respectively.

Regarding `O=[N+]([O-])O[C@@H](CO)c1ccccc1` (single isomer, unassigned), the IC50 on Carbonic anhydrase 2 [1] came out at 632 µM. In addition, the figures for the Ki on Carbonic anhydrase 1 [8] and at Carbonic anhydrase 2 [7] were 288000 µM and 1140 µM, respectively.

As usually defined, the Ki is a dissociation constant, usually derived from enzyme kinetics or from competition with a known ligand. Higher therefore signals a looser hold on the target.
